Measurements from ChEMBL document CHEMBL4308915, “Synthesis of novel pyrazoline derivatives and the evaluation of death mechanisms involved in their antileukemic activity” (Bioorg Med Chem, 2019).
Calls of active or inactive are those of the source. No cut-off for these calls is given here.

Columns and labels:
K562 [1] = assay: Cytotoxicity against human K562 cells assessed as reduction in cell viability after 24 hrs by MTT assay; format: functional, cell-based; conditions: K562, 24 h
Procedure, shortened: (§1)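 MTT viability after 24 h exposure. Cells seeded at 5x10^4 per well and tested at 1-100 µM. Optical density of untreated cells set as 100% viable. IC50 derived by curve fitting. PBMC from healthy non-smoking volunteers, isolated by Ficoll-Hypaque.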

Jurkat [2] = assay: Cytotoxicity against human Jurkat cells assessed as reduction in cell viability after 24 hrs by MTT assay; format: functional, cell-based; procedure, shortened: as §1
K562 [3] = assay: Cytotoxicity against human K562 cells assessed as reduction in cell viability after 48 hrs by MTT assay; format: functional, cell-based; conditions: K562, 48 h
Daudi [4] = assay: Cytotoxicity against human Daudi cells assessed as reduction in cell viability after 48 hrs by MTT assay; format: functional, cell-based
B16-F10 = assay: Cytotoxicity against mouse B16F10 cells assessed as reduction in cell viability after 48 hrs by MTT assay; format: functional, cell-based; conditions: B16-F10, 48 h
Jurkat [5] = assay: Cytotoxicity against human Jurkat cells assessed as reduction in cell viability after 72 hrs by MTT assay; format: functional, cell-based
Daudi [6] = assay: Cytotoxicity against human Daudi cells assessed as reduction in cell viability after 72 hrs by MTT assay; format: functional, cell-based
PBMC = assay: Cytotoxicity against human PBMC assessed as reduction in cell viability after 72 hrs by MTT assay; format: cell-based
[7] = Selectivity index, ratio of IC50 for human PBMC to IC50 for human Jurkat cells after 24 hrs; format: toxicity; conditions: PBMC versus Jurkat cells, read-out: Ratio IC50
Procedure, shortened: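 MTT viability after 24 h exposure to 1-100µM; untreated control OD taken as 100%. IC50 by curve fitting in each line and in PBMC from six healthy donors (Ficoll-Hypaque). SI = IC50 PBMC / IC50 tumor line; SI ≥5 high, 2–5 moderate, <2 low.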

[8] = Hemolytic activity in human RBC at 1 time IC50 relative to control; format: ADME, cell-based, Erythrocyte; conditions: red blood cells (erythrocytes), read-out: Activity
Procedure, shortened: (§2)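 RBC from healthy non-smoking volunteers incubated with increasing concentrations of the selected pyrazolines. Saline served as the 0% lysis control and distilled water as the 100% lysis control. Percent hemolysis calculated relative to these controls.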

[9] = Hemolytic activity in human RBC at 2 times IC50 relative to control; format: ADME, cell-based, Erythrocyte; conditions: red blood cells (erythrocytes), read-out: Activity; procedure, shortened: as §2
[10] = Hemolytic activity in human RBC at 3 times IC50 relative to control; format: ADME, cell-based, Erythrocyte; conditions: red blood cells (erythrocytes), read-out: Activity; procedure, shortened: as §2
[11] = Hemolytic activity in human RBC at 9 times IC50 relative to control; format: ADME, cell-based, Erythrocyte; conditions: red blood cells (erythrocytes), read-out: Activity; procedure, shortened: as §2
[12] = Hemolytic activity in human RBC at 12 times IC50 relative to control; format: ADME, cell-based, Erythrocyte; conditions: red blood cells (erythrocytes), read-out: Activity; procedure, shortened: as §2
[13] = Hemolytic activity in human RBC at 15 times IC50 relative to control; format: ADME, cell-based, Erythrocyte; conditions: red blood cells (erythrocytes), read-out: Activity; procedure, shortened: as §2
K562 [14] = assay: Cell cycle arrest in human K562 cells assessed as increase in accumulation at G0/G1 phase at 32 uM after 12 hrs by propidium iodide/RNAse staining based flow cytometric analysis relative to control; format: functional
Jurkat [15] = assay: Cell cycle arrest in human Jurkat cells assessed as increase in accumulation at S phase at 30.08 uM after 12 hrs by propidium iodide/RNAse staining based flow cytometric analysis; format: functional
Jurkat [16] = assay: Antiproliferative activity against human Jurkat cells assessed as reduction in KI-67 expression at 30.08 uM after 12 hrs by flow cytometric analysis; format: functional, cell-based
K562 [17] = assay: Antiproliferative activity against human K562 cells assessed as reduction in KI-67 expression at 32 uM after 12 hrs by flow cytometric analysis; format: functional, cell-based
K562 [18] = assay: Induction of apoptosis in human K562 cells assessed as increase in chromatin condensation at 32 uM by acridine orange/ethidium bromide staining-based fluorescence microscopic analysis; format: functional, cell-based
K562 [19] = assay: Induction of apoptosis in human K562 cells assessed as increase in loss of membrane integrity at 32 uM by acridine orange/ethidium bromide staining-based fluorescence microscopic analysis; format: functional, cell-based
Jurkat [20] = assay: Induction of apoptosis in human Jurkat cells assessed as increase in membrane blebbing at 30.08 uM by acridine orange/ethidium bromide staining-based fluorescence microscopic analysis; format: functional, cell-based
Jurkat [21] = assay: Induction of apoptosis in human Jurkat cells assessed as increase in chromatin condensation at 30.08 uM by acridine orange/ethidium bromide staining-based fluorescence microscopic analysis; format: functional, cell-based
Jurkat [22] = assay: Induction of apoptosis in human Jurkat cells assessed as increase in loss of membrane integrity at 30.08 uM by acridine orange/ethidium bromide staining-based fluorescence microscopic analysis; format: functional, cell-based
K562 [23] = assay: Induction of apoptosis in human K562 cells at 32 uM after 12 hrs by Annexin-V FITC staining-based flow cytometry relative to control; format: functional
Jurkat [24] = assay: Induction of apoptosis in human Jurkat cells at 30.08 uM after 12 hrs by Annexin-V FITC staining-based flow cytometry relative to control; format: functional
Jurkat [25] = assay: Induction of DNA fragmentation in human Jurkat cells assessed as increase in ladder formation at 30.08 uM after 12 hrs by ethidium bromide staining based agarose gel electrophoresis method; format: functional, cell-based
K562 [26] = assay: Induction of apoptosis in human K562 cells assessed as increase in Bax expression at 32 uM after 12 hrs by flow cytometric analysis relative to control; format: functional
Jurkat [27] = assay: Induction of apoptosis in human Jurkat cells assessed as increase in Bax expression at 30.08 uM after 12 hrs by flow cytometric analysis relative to control; format: functional
K562 [28] = assay: Induction of apoptosis in human K562 cells assessed as decrease in Bcl2 expression at 32 uM after 12 hrs by flow cytometric analysis relative to control; format: functional; design: scale not given: the % may be the effect or the level left
K562 [29] = assay: Induction of apoptosis in human K562 cells assessed as reduction in cells with intact mitochondrial membrane potential at 32 uM after 12 hrs by flow cytometric analysis relative to control; format: functional; design: scale not given: the % may be the effect or the level left
Jurkat [30] = assay: Induction of apoptosis in human Jurkat cells assessed reduction in cells with intact mitochondrial membrane potential at 30.08 uM after 12 hrs by flow cytometric analysis relative to control; format: functional; design: scale not given: the % may be the effect or the level left
K562 [31] = assay: Induction of apoptosis in human K562 cells assessed as increase in FasR expression at 32 uM after 12 hrs by flow cytometric analysis relative to control; format: functional
K562 [32] = assay: Induction of apoptosis in human K562 cells assessed as increase in caspase-3 expression at 32 uM after 12 hrs by flow cytometric analysis relative to control; format: functional
Jurkat [33] = assay: Induction of apoptosis in human Jurkat cells assessed as increase in caspase-3 expression at 30.08 uM after 12 hrs by flow cytometric analysis relative to control; format: functional
PBL = assay: Cytotoxicity against acute leukemia patient-derived PBL cells assessed as reduction in cell viability after 24 hrs; format: functional, cell-based; conditions: Homo sapiens
Procedure, shortened: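 Mononuclear cells from acute leukemia patient samples (peripheral blood or bone marrow, taken before first treatment at diagnosis or relapse) isolated by Ficoll-Hypaque.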

Jurkat (human) = assay: Induction of apoptosis in human Jurkat cells assessed as increase in AIF release at 30.08 uM after 12 hrs by flow cytometric analysis relative to control
Jurkat [34] = assay: Induction of apoptosis in human Jurkat cells assessed as decrease in Bcl2 expression at 30.08 uM after 12 hrs by flow cytometric analysis relative to control; design: scale not given: the % may be the effect or the level left

## COc1cc(C2=NN(C(C)=O)C(c3ccc(Br)cc3)C2)cc(OC)c1OC (centres undefined)
K562 [1]
  IC50: 32 µM
Jurkat [2]
  IC50: 30.8 µM
K562 [3]
  IC50: 16.2 µM
Daudi [4]
  IC50: 34.8 µM
B16-F10
  IC50: 72.7 µM
Jurkat [5]
  IC50: 15.6 µM
Daudi [6]
  IC50: 33 µM
PBMC
  IC50: 118 µM
[7]
  selectivity ratio at 24 h: 10.6
[8]
  hemolysis at 1 times IC50: 0.9%
[9]
  hemolysis at 2 times IC50: 1.3%
[10]
  hemolysis at 3 times IC50: 1.6%
[11]
  hemolysis at 9 times IC50: 6%
[12]
  hemolysis at 12 times IC50: 12.9%
[13]
  hemolysis at 15 times IC50: 15.8%
K562 [14]
  Activity: 8%
Jurkat [15]
  Activity: inactive
Jurkat [16]
  Activity: Active
K562 [17]
  Activity: Active
K562 [18]
  Activity: Active
K562 [19]
  Activity: Active
Jurkat [20]
  Activity: Active
Jurkat [21]
  Activity: Active
Jurkat [22]
  Activity: Active
K562 [23]
  Activity: 25%
Jurkat [24]
  Activity: 24.6%
Jurkat [25]
  Activity: Active
K562 [26]
  Activity: 15.8%
Jurkat [27]
  Activity: 101.4%
K562 [28]
  Activity: 13.4%
K562 [29]
  Activity: 25.3%
Jurkat [30]
  Activity: 32.9%
K562 [31]
  Activity: 21.3%
K562 [32]
  Activity: 20%
Jurkat [33]
  Activity: 128.3%
PBL
  Activity: Dose-dependent effect
  IC50: 11.8 to 142 µM
Jurkat (human)
  Activity: 33.2%
Jurkat [34]
  Activity: 12.9%
